The record followed here is ChEMBL document CHEMBL1122343, “2-Benzazepines. 4. [1,2,3]Triazolo[4,5-d][2]benzazepines and dibenzo[c,f][1,2,3]triazolo[3,4-a]azepines: synthesis and evaluation as central nervous system agents” (J Med Chem, 1983).

As a reminder, the ED50 is the dose at which the effect has come halfway, by size or by number of responders. Low values mean greater potency, high ones weaker potency. A word on the IC50: it is the concentration needed to halve the response being measured. A higher IC50 goes with weaker potency in that assay. What is called LD50 is the dose expected to kill half of the subjects tested. The low end stands for greater toxicity, the high end for lower toxicity.

In data set [1] the test system is Mus musculus. Briefly: Antianxiety activity, by anti-pentylenetetrazole test carried out on 50-54 day old mice (po). Format: functional. Put shortly: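 Oral dosing to male CF-1 mice aged 50–54 days, using a modification of the Everett and Richards method. Metrazole was given iv at 70 mg/kg as the convulsant challenge.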
The subject of data set [2] is Mus musculus. Nature of the data set: Antianxiety activity, by inclined screen procedure carried out on 50-54 day old mice(po). In kind it is functional.
Data set [3] has as its system Mus musculus. Briefly: Antianxiety activity, by rotarod test carried out on 50-54 day old mice (po). Format: functional. Background: The rotarod test checks motor coordination on a turning rod.
For data set [4], the target named is GABA-A receptor; anion channel. Briefly: In vitro inhibition of [3H]diazepam binding to rat GABA-A benzodiazepine receptor. In kind it is protein-complex assay.
Data set [5] can be described thus: Lethal dose tested in mice by oral administration. In kind it is toxicity, organism-based. The note with it: mouse, in vivo.

`CN1C(=O)CN=C(c2ccccc2)c2cc(Cl)ccc21` [DIAZEPAM]: the ED50 was 1.4 mg/kg in data set [1], 25 mg/kg in data set [2] and 2.6 mg/kg in data set [3].
Take `Clc1ccccc1C1=NCc2n[nH]nc2-c2ccccc21`: the IC50 in data set [4] was 5.2 nM. In addition, the ED50 in data set [1] was > 100 mg/kg. The same molecule yielded an LD50 in data set [5] of 900 mg/kg.
Take `c1ccc(C2=NCc3n[nH]nc3-c3ccccc32)cc1`: in data set [4], the IC50 was 420 nM. Moreover, the ED50 in data set [1] was > 100 mg/kg. Further, in data set [5], the LD50 was 775 mg/kg.
`Fc1ccccc1C1=NCc2n[nH]nc2-c2ccc(Cl)cc21`: the IC50 in data set [4] amounted to 0.76 nM. In addition, the ED50 in data set [1] is 2.1 mg/kg; in data set [2] it was 302 mg/kg; in data set [3], 48 mg/kg. In addition, the LD50 in data set [5] was > 1000 mg/kg.
Consider `Clc1ccc2c(c1)C(c1ccccc1)=NCc1n[nH]nc1-2`, for which, in data set [4], the IC50 is 11 nM. The ED50 in data set [1] was 4.2 mg/kg; in data set [2] it was > 400 mg/kg; in data set [3], 26 mg/kg. The LD50 in data set [5] is > 1000 mg/kg.
Taken in the same sequence, the figures for `Clc1ccc2c(c1)C(c1ccccc1Cl)=NCc1n[nH]nc1-2` were 0.76 nM, 2.6 mg/kg, > 400 mg/kg, 57 mg/kg and > 1000 mg/kg.
